This is an account of results in PubChem BioAssay AID1040 (The Scripps Research Institute Molecular Screening Center, 2008).

The whole screen tested about 200,000 compounds, of which about 2,000 (1%) were called active. The entries come from a sample that favours actives as a whole. Unmarked numbers belong to inactive results.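 The calls were made as follows: active = inhibition above the campaign mean inhibition of all tested compounds plus 3 SD (cut at about 20% in these data); inactive = the rest.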

Sequence of Neuropeptide Y receptor type 1 (Homo sapiens) (P25929 whole entry, looked up): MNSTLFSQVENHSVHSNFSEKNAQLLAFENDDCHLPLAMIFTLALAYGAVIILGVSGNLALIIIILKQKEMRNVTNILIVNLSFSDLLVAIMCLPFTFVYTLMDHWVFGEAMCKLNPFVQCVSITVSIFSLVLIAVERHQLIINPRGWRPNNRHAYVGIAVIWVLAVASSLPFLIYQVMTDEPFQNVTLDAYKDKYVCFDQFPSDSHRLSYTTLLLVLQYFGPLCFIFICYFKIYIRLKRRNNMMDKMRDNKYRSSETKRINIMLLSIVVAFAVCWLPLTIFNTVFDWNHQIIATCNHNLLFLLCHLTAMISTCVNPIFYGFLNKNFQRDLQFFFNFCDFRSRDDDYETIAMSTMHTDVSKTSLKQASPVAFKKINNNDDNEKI

In the experiment the target is Neuropeptide Y receptor type 1 (Homo sapiens) (UniProt P25929). Nature of the experiment: NPY-Y1 receptor antagonists, primary screen, cell-based (AID 1040).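 Also: 0% = DMSO wells given NPY plus isoproterenol and 100% = isoproterenol alone without NPY.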 Particulars: HEK293-CNG Y1 cells, membrane potential fluorescence; at 3.6 µM; hits give high values. In outline:
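Material: Y1- and CNG-channel-expressing HEK293 cells / Probe or stimulus: NPY 25 nM then isoproterenol 1 µM plus Ro 20-1724 25 µM / Doses: 3.6 µM single dose, DMSO 0.4% / Schedule: compound incubation 1 h at room temperature, readout 45 min post-stimulation / Signal: membrane potential fluorescence / Benchmarks: isoproterenol-only wells as full block versus NPY-plus-isoproterenol wells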
As usually defined, the inhibition is the change of the read-out against control, counted positive when it falls. For `N#Cc1ccc(Cn2cc(C(=O)c3ccco3)c3ccccc32)cc1`, the inhibition was 21.4% (active).
Take `CCc1nnc(NS(=O)(=O)c2ccc(N=Cc3c(O)n(-c4ccccc4)c(=O)[nH]c3=O)cc2)s1`: the inhibition was 12.6%.
With `O=C(CN1CCCC1=O)NCCc1ccccc1` the figure was -2.4%; with `COc1cc(Cn2c(N)c(C(=O)NCc3ccco3)c3nc4ccccc4nc32)cc(OC)c1OC`, -7.12%; with `CCOC(=O)c1c(N)n(Cc2ccccc2)c2nc3ccccc3nc12`, 26.8% (active).
As for `CC(C)Oc1cccc(C(=O)C2CCCN(C3CCOCC3)C2)c1` (stereo not given), the inhibition was 1.82%.
With `NC(=O)Cn1cc(C(=O)c2ccccc2F)c2ccccc21` the figure was 4.87%.
Take `COc1ccc(C(=O)C2CCCN(Cc3ccc(C)s3)C2)cc1OC` (stereo not given): the inhibition is -3.61%.
With `N=c1ccccn1Cc1ccccc1` the figure was -3.41%.
Next, `CCOC(=O)c1c(N)n(CCN2CCOCC2)c2nc3ccccc3nc12`: -2.58%.
